NRP1-CendR mod = modulators of CendR peptide binding to NRP-1, primary screen, biochemical, fluorescence polarization, uHTS; Neuropilin-1 (Homo sapiens), O14786; FAM-RPARPAR peptide binding to NRP-1; inhibition, % at 25 µM; 360,000 compounds, 0.85% hits;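 active = inhibition or corrected inhibition above about 18%, plus a signal ratio from 0.5 to 1.5, limit read from the data, passing the limit was not always enough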
HGIII-sPLA2 inh = human group III sPLA2 inhibitors, primary screen, biochemical, QFRET, BODIPY PC-A2 liposome substrate; QFRET BODIPY PC-A2 liposome hydrolysis, fluorescence; 370,000 compounds, 0.56% hits; inhibition, % at 12.2 µM;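 active = inhibition above mean plus 3 SD of compounds lying within the high and low control bounds, cut at about 19% in these data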
Lipid droplet = inhibitors of hepatocyte lipid droplet formation, primary screen, imaging, high-throughput imaging, BODIPY stain | 240,000 compounds, 0.4% hits | inhibition, % at 6.5 µM | AML12 mouse hepatocytes, oleate lipid droplets | AID 1656, 2009;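 active = lipid droplet intensity inhibited by at least 50%, with more than 500 cells counted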
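Technique: fluorescence imaging, 20x objective, two fields per well / Assay system: AML12 hepatocytes (mouse) / Measure: % inhibition of lipid droplet signal / Doses: 6.5 µM single-point dosing / Incubation: overnight exposure / Reagent: 100 µM oleic acid challenge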
HTR2A ag = mouse Htr2a agonists via beta-arrestin recruitment, primary screen, cell-based, luminescence; 5-hydroxytryptamine receptor 2A (Mus musculus), P35363; CHO-K1 mHTR2A beta-arrestin complementation; percent of 30 µM serotonin response; activation, % at 7.6 µM; 360,000 compounds, 0.66% hits; AID 624169, 2012;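 active = activation above a run cutoff, the mean activation of all tested compounds plus 3 SD, cut at about 14% in these data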
Arr AP2 block = inhibitors of beta-arrestin/AP2 binding, primary screen, biochemical, GPCR trafficking, flow cytometry. beta-arrestin 1 C-terminal peptide binding to AP2 beta2-adaptin appendage (human). FITC-arrestin peptide / GST-AP2 beads; AP2 beta2 appendage carries R879A mutation. inhibition, % at 10 µM. 340,000 compounds, 0.31% hits;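 active = inhibition above a set limit, near 3 SD of compounds lacking own fluorescence, cut at about 54% in these data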
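System: GST-AP2 R879A bound to glutathione beads, E. coli-expressed. Also added: 50 nM FITC-arrestin peptide. Schedule: compound with beads 12 min RT, then probe 1 h RT. Signal: bead flow cytometry, FITC channel. Read-out basis: percent response.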
PfM18AAP inh = PfM18AAP inhibitors, malaria aminopeptidase, primary screen, biochemical, QFRET, recombinant enzyme | M18 aspartyl aminopeptidase (Plasmodium falciparum 3D7) | inhibition, % at 7.35 µM | 290,000 compounds, 1.2% hits | H-Glu-NHMec fluorogenic cleavage;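 active = inhibition above the campaign mean inhibition over all tested compounds plus 3 SD, cut at about 28% in these data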
Arr AP2 CP1 = inhibitors of arrestin peptide binding to AP2, confirmation, biochemical, cherry pick 1, flow cytometry beads. inhibition, % at 10 µM. 1,300 compounds, 2% hits. shares compounds with Arr AP2 block. GST-AP2 beads, FITC arrestin peptide binding; GST-fused beta2-adaptin appendage, R879A mutant;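 active = inhibition above a set limit, roughly 3 SD of non-fluorescent compound noise, cut at about 38% in these data; inactive = inhibition at or below that limit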;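 also: loss of bead fluorescence from 50 nM FITC arrestin peptide bound to appendage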
GST GSH counter = GST-fluorescein capture on glutathione beads, confirmation, artefact control for arrestin-AP2 inhibitor project, biochemical, cherry pick 1, flow cytometry; shares compounds with Arr AP2 block; GST-fluorescein binding to GSH beads, fluorescence, counter-screen; inhibition, % at 10 µM; 1,300 compounds, 2% hits; AID 588338, 2011;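 active = inhibition above 50%, about 3 SD of the inhibition seen with non-fluorescent compounds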;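 also: fluorescein maleimide labelled GST captured on 4 micron glutathione beads; higher means more loss of bead fluorescence from quenching or blocked binding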
Numbers stand for hits. Hits are enriched below; roughly 3.3% of the tested compounds scored in any of these assays.

COc1cccc(OC)c1C(=O)Nc1cc(C)nn1-c1nc2ccccc2[nH]1 was read as NRP1-CendR mod inactive, HGIII-sPLA2 inh inactive, Lipid droplet inactive, HTR2A ag inactive, Arr AP2 block inactive, PfM18AAP inh inactive, Arr AP2 CP1 inactive and GST GSH counter inactive.
Screening O=C(NCC1(N2CCCCC2)CCCCC1)c1cccc(S(=O)(=O)Nc2ccc(F)cc2)c1 returned NRP1-CendR mod inactive, HGIII-sPLA2 inh inactive, HTR2A ag inactive, Arr AP2 block inactive, Arr AP2 CP1 inactive and GST GSH counter inactive.
`Cc1ccc(-n2nc3c(c2NC(=O)c2cc4ccccc4o2)CS(=O)(=O)C3)cc1` gave NRP1-CendR mod inactive, HGIII-sPLA2 inh inactive, Lipid droplet inactive, HTR2A ag inactive, Arr AP2 block 57.2, PfM18AAP inh inactive, Arr AP2 CP1 inactive and GST GSH counter inactive.
CN(C)c1ccc(NC(=O)COC(=O)Cn2nnc3ccccc32)cc1 was read as NRP1-CendR mod inactive, HGIII-sPLA2 inh inactive, Lipid droplet inactive, HTR2A ag inactive, Arr AP2 block 61, PfM18AAP inh inactive, Arr AP2 CP1 inactive and GST GSH counter inactive.
CN(c1cccc(NC(=O)CN(c2ccc(C34CC5CC(CC(C5)C3)C4)cc2)S(C)(=O)=O)c1)S(C)(=O)=O was read as NRP1-CendR mod inactive, HTR2A ag inactive, Arr AP2 block inactive and PfM18AAP inh inactive.
Cc1occc1C(=O)N/N=C/C1=C(N2CCOCC2)C(=C\c2ccc(Cl)cc2Cl)/CC1 was read as NRP1-CendR mod inactive, HGIII-sPLA2 inh inactive, Lipid droplet inactive, HTR2A ag inactive, Arr AP2 block 98.1, PfM18AAP inh inactive, Arr AP2 CP1 inactive and GST GSH counter inactive.
`O=C(NC(=S)NC1C2CC3CC(C2)CC1C3)c1ccccc1` (stereo not given) gave NRP1-CendR mod inactive, HGIII-sPLA2 inh inactive, Lipid droplet inactive, HTR2A ag inactive, Arr AP2 block inactive and PfM18AAP inh inactive.
For O=C(O)COCC(=O)Nc1ccc2c(c1)ncn2CCc1ccccc1 the results were NRP1-CendR mod inactive, HGIII-sPLA2 inh inactive, Lipid droplet inactive, HTR2A ag inactive, Arr AP2 block 57.5, PfM18AAP inh inactive, Arr AP2 CP1 inactive and GST GSH counter inactive.
`COc1ccc(C(=O)N(C)Cc2ccc(C)o2)cc1OC1CCN(C(C)=O)CC1` gave NRP1-CendR mod inactive, HGIII-sPLA2 inh inactive, Lipid droplet inactive, HTR2A ag inactive, Arr AP2 block 61, PfM18AAP inh inactive, Arr AP2 CP1 inactive and GST GSH counter inactive.
For COCc1[nH]nc2c1C(c1ccc(C)cc1)N(Cc1ccccc1)C2=O (stereo not given) the results were HGIII-sPLA2 inh inactive.
`C=CCn1c(-c2ccc(OC)cc2)nc2ccccc21` gave NRP1-CendR mod inactive, HGIII-sPLA2 inh inactive, Lipid droplet inactive, HTR2A ag inactive, Arr AP2 block 98, PfM18AAP inh inactive, Arr AP2 CP1 inactive and GST GSH counter inactive.
For CNC(=S)N1CCC(NC(=O)C23CC4CC(CC(C4)C2)C3)CC1 the results were NRP1-CendR mod inactive, HGIII-sPLA2 inh inactive, Lipid droplet inactive, HTR2A ag inactive, Arr AP2 block 56.4, PfM18AAP inh inactive, Arr AP2 CP1 inactive and GST GSH counter inactive.
`C[C@@H]1ON(C)[C@H]2C[C@H]3c4cc(-c5ccc6c(c5)OCO6)ccc4CCN3C[C@@H]12` gave HGIII-sPLA2 inh inactive.
Cc1ccc2nc(-c3cccnc3)c(Nc3ccccc3C)n2c1 was read as NRP1-CendR mod inactive, HGIII-sPLA2 inh inactive, Lipid droplet inactive, HTR2A ag inactive, Arr AP2 block inactive and PfM18AAP inh inactive.
`Cc1cc(NS(=O)(=O)c2ccccc2)c([N+](=O)[O-])cc1C` gave NRP1-CendR mod inactive, HGIII-sPLA2 inh inactive, Lipid droplet inactive, HTR2A ag inactive, Arr AP2 block 61.8, PfM18AAP inh inactive, Arr AP2 CP1 inactive and GST GSH counter inactive.
`Cc1ccc(C(=O)N2CCN(c3ccc(N4CCOCC4)nn3)CC2)cc1` gave NRP1-CendR mod inactive, HGIII-sPLA2 inh inactive, HTR2A ag inactive and Arr AP2 block inactive.
CCC(C)Cn1cnc2c(SCc3ccccc3F)nc(N)nc21 (stereo not given) was read as NRP1-CendR mod inactive, HGIII-sPLA2 inh inactive, HTR2A ag inactive and Arr AP2 block inactive.
Screening O=C(NCc1ccc(Cl)cc1)c1ccc(-c2ccc(F)c(F)c2)c2ccoc12 returned NRP1-CendR mod inactive, HGIII-sPLA2 inh inactive and HTR2A ag inactive.
`COc1ccc(/C=C/C(=O)c2ccccc2)cc1COc1ccccc1F` gave NRP1-CendR mod inactive, HGIII-sPLA2 inh inactive, HTR2A ag inactive, Arr AP2 block 56, PfM18AAP inh inactive, Arr AP2 CP1 inactive and GST GSH counter inactive.
Screening COc1ccc2nc(Cl)c(/C=N/Nc3ccccn3)cc2c1 returned NRP1-CendR mod inactive, HGIII-sPLA2 inh inactive, Lipid droplet inactive, HTR2A ag inactive, Arr AP2 block 59.0, PfM18AAP inh inactive, Arr AP2 CP1 inactive and GST GSH counter inactive.
Screening COc1ccccc1NS(=O)(=O)c1ccc(C)c(C(=O)NCC2(N(C)C)CCCCC2)c1 returned NRP1-CendR mod inactive, HGIII-sPLA2 inh inactive, HTR2A ag inactive, Arr AP2 block inactive, Arr AP2 CP1 inactive and GST GSH counter inactive.
`CCOC(=O)C1CCN(c2cc3c(cc2NC(=O)c2ccccc2Br)n(C)c(=O)n3C)CC1` gave NRP1-CendR mod inactive, HGIII-sPLA2 inh inactive, Lipid droplet inactive, HTR2A ag inactive, Arr AP2 block inactive, PfM18AAP inh inactive, Arr AP2 CP1 inactive and GST GSH counter inactive.
Cc1ccc(NC(=O)CNS(=O)(=O)c2ccc(F)cc2)cc1C was read as NRP1-CendR mod inactive, HGIII-sPLA2 inh inactive, Lipid droplet inactive, HTR2A ag inactive, Arr AP2 block 55.3, PfM18AAP inh inactive, Arr AP2 CP1 inactive and GST GSH counter inactive.
For COc1ccc(CCN2CC(C(=O)N(C)CCn3nc(C)cc3C)CCC2=O)cc1 (stereo not given) the results were NRP1-CendR mod inactive, HGIII-sPLA2 inh inactive, Lipid droplet inactive, HTR2A ag inactive, Arr AP2 block inactive and PfM18AAP inh inactive.
CC(CC(=O)N(CCC1=CCCCC1)c1c(N)n(Cc2ccccc2)c(=O)[nH]c1=O)c1ccccc1 (stereo not given) was read as NRP1-CendR mod inactive, HGIII-sPLA2 inh inactive, HTR2A ag inactive, Arr AP2 block 67.6, Arr AP2 CP1 inactive and GST GSH counter inactive.

Assay outcomes as filed in PubChem BioAssay.
